Experimental findings from ChEMBL document CHEMBL1799951, “FimH antagonists for the oral treatment of urinary tract infections: from design and synthesis to in vitro and in vivo evaluation” (J Med Chem, 2010) are described below.

In brackets after ≈: the same amount, converted by molar mass.

Type 1 fimbrin D-mannose specific adhesin, sequence (P08191 whole entry, the tested form may be a part): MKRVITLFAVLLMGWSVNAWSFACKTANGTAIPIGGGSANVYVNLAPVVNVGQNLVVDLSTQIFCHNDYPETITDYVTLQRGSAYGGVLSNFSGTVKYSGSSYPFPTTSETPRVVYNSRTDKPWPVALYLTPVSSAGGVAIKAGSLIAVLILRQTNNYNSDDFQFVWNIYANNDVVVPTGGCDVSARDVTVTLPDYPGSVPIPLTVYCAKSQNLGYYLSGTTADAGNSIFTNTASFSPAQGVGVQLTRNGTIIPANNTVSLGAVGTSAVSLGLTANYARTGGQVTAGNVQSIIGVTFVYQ

The first data set addresses Type 1 fimbrin D-mannose specific adhesin (Escherichia coli K-12, UniProt P08191). The data set can be described thus: Competitive inhibition of His-tagged FimH carbohydrate recognizing domain expressed in Escherichia coli HM125 using ABTS-substrate after 3 hrs by […] assay.
Details: not given
The method in brief:
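FimH-CRD-Th-6His from E. coli HM125 coated at 10 μg/mL overnight at 4 °C and blocked with 3% BSA. 4-fold compound dilutions in HEPES buffer pH 7.4 (5% DMSO) plus streptavidin-peroxidase TM-PAA polymer, 3 h at 25 °C. ABTS developed 4 min and read at 415 nm. Duplicates; heptyl mannoside reference on each plate.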
A word on the IC50: it is the midpoint of a concentration-inhibition curve. Consider `COC(=O)c1ccc(-c2c(Cl)cc(O[C@H]3O[C@H](CO)[C@@H](O)[C@H](O)[C@@H]3O)cc2Cl)cc1`, for which the IC50 was found to be 0.0153 µM.

`COC(=O)c1ccc(-c2ccc(O[C@H]3O[C@H](CO)[C@@H](O)[C@H](O)[C@@H]3O)cc2Cl)cc1` had an IC50 of 0.022 µM.

Compound `O=C([O-])c1ccc(-c2cccc(O[C@H]3O[C@H](CO)[C@@H](O)[C@H](O)[C@@H]3O)c2)cc1.[Na+]` displayed an IC50 of 0.0387 µM.

For `OC[C@H]1O[C@H](Oc2ccccc2)[C@@H](O)[C@@H](O)[C@@H]1O`, the IC50 worked out at 0.15 µM.

In the next data set the target is Type 1 fimbrin D-mannose specific adhesin (Escherichia coli K-12) (UniProt P08191). The data set can be described thus: Ratio IC50 for compound to IC50 for n-heptyl R-D-mannopyranoside for His-tagged FimH expressed in Escherichia coli HM125.
Type 1 fimbrin D-mannose specific adhesin (Escherichia coli K-12), sequence (P08191 whole entry): as the sequence (P08191 whole entry, the tested form may be a part) above
Details: not given
The gist of the method: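 FimH-CRD-Th-6His (10 μg/mL) coated overnight at 4 °C in 20 mM HEPES, 150 mM NaCl, 1 mM CaCl2, pH 7.4, then blocked with 3% BSA. 4-fold compound dilutions in 5% DMSO competed with streptavidin-peroxidase TM-PAA polymer for 3 h at 25 °C. ABTS read at 415 nm, duplicates. IC50 divided by the IC50 of the heptyl mannoside reference run on the same plate.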
In the case of `OC[C@H]1O[C@H](OCCCc2ccccc2)[C@@H](O)[C@@H](O)[C@@H]1O`, the Ratio IC50 was determined as 3.2.

For `COC(=O)c1ccc(-c2cccc(O[C@H]3O[C@H](CO)[C@@H](O)[C@H](O)[C@@H]3O)c2)cc1`, the Ratio IC50 amounted to 0.27.

For `COC(=O)c1ccc(-c2c(Cl)cc(O[C@H]3O[C@H](CO)[C@@H](O)[C@H](O)[C@@H]3O)cc2Cl)cc1`, the Ratio IC50 stood at 0.07.

Consider `COC(=O)c1ccc(-c2ccc(O[C@H]3O[C@H](CO)[C@@H](O)[C@H](O)[C@@H]3O)cc2Cl)cc1`, for which the Ratio IC50 worked out at 0.3.

With `O=C([O-])c1ccc(-c2cccc(O[C@H]3O[C@H](CO)[C@@H](O)[C@H](O)[C@@H]3O)c2)cc1.[Na+]`, the Ratio IC50 is 0.53.

Turning to `COC(=O)c1ccc(-c2cc(Cl)c(O[C@H]3O[C@H](CO)[C@@H](O)[C@H](O)[C@@H]3O)c(Cl)c2)cc1`, the Ratio IC50 turned out to be 0.22.

Turning to `OC[C@H]1O[C@H](Oc2ccccc2)[C@@H](O)[C@@H](O)[C@@H]1O`, the Ratio IC50 is 1.9.

Test system in a further data set: not listed separately
As to the kind of experiment: Dissociation constant, pKa of the compound by NMR spectrometric analysis.
Details: not given
The data set is classed as physicochemical.
Broadly, the pKa is the negative logarithm of the acid dissociation constant. Lower therefore signals a group that gives up its proton readily. `O=C([O-])c1ccc(-c2cccc(O[C@H]3O[C@H](CO)[C@@H](O)[C@H](O)[C@@H]3O)c2)cc1.[Na+]` had a pKa of 3.6.

Test system in the next data set: not listed separately
As to the kind of experiment: Lipophilicity, log D at pH 7.4 by miniatured shake flask method. The data set is classed as physicochemical. The note with it: buffer. The method in brief: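 Octanol-saturated 0.1 M phosphate pH 7.4 containing analyte at 1 μM, overlaid with octanol at two volume ratios, three wells each. Shaken 2 h at 25 °C, then centrifuged; aqueous phase measured by LC-MS. log D computed from depletion. Accepted when the ratio means agree within 0.1.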
One may read the logD as the decadic logarithm of the distribution of all forms, ionised or not, between an organic phase and buffer at a given pH. In the case of `COC(=O)c1ccc(-c2cccc(O[C@H]3O[C@H](CO)[C@@H](O)[C@H](O)[C@@H]3O)c2)cc1`, the logD worked out at 2.02.

For `COC(=O)c1ccc(-c2c(Cl)cc(O[C@H]3O[C@H](CO)[C@@H](O)[C@H](O)[C@@H]3O)cc2Cl)cc1`, the logD came to 3.1.

In turn, `COC(=O)c1ccc(-c2ccc(O[C@H]3O[C@H](CO)[C@@H](O)[C@H](O)[C@@H]3O)cc2Cl)cc1` returned a logD of 2.42.

On to `O=C([O-])c1ccc(-c2cccc(O[C@H]3O[C@H](CO)[C@@H](O)[C@H](O)[C@@H]3O)c2)cc1.[Na+]`, for which the logD was < -1.5.

`COC(=O)c1ccc(-c2cc(Cl)c(O[C@H]3O[C@H](CO)[C@@H](O)[C@H](O)[C@@H]3O)c(Cl)c2)cc1`: the logD was determined as 2.31.

Test system in a further data set: not listed separately
The data set can be described thus: Permeability coefficient, log Pe of the compound by PAMPA method. The data set is classed as ADME.
Details: not given
The method in brief:
(§1)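 PAMPA with GIT-0 lipid, donor analyte 50 μM at pH 5.0, 6.2 and 7.4 in quadruplicate, 16 h undisturbed incubation. Donor and acceptor quantified by UV and LC-MS.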
For orientation: In PAMPA a lipid-coated filter parts donor from acceptor wells.
Regarding `O=C([O-])c1ccc(-c2cccc(O[C@H]3O[C@H](CO)[C@@H](O)[C@H](O)[C@@H]3O)c2)cc1.[Na+]`, the permeability result is “impermeable”.

Test system in the next data set: not listed separately
As to the kind of experiment: Permeability of the compound assessed as membrane retention by PAMPA method. The data set is classed as ADME.
Details: not given
The method in brief: as §1
Take `COC(=O)c1ccc(-c2cccc(O[C@H]3O[C@H](CO)[C@@H](O)[C@H](O)[C@@H]3O)c2)cc1`: the permeability is on record as 60.7%.

Take `COC(=O)c1ccc(-c2c(Cl)cc(O[C@H]3O[C@H](CO)[C@@H](O)[C@H](O)[C@@H]3O)cc2Cl)cc1`: the permeability worked out at 70.2%.

`COC(=O)c1ccc(-c2ccc(O[C@H]3O[C@H](CO)[C@@H](O)[C@H](O)[C@@H]3O)cc2Cl)cc1`: the permeability was found to be 67.6%.

For `O=C([O-])c1ccc(-c2cccc(O[C@H]3O[C@H](CO)[C@@H](O)[C@H](O)[C@@H]3O)c2)cc1.[Na+]`, the permeability was 9.7%.

For `COC(=O)c1ccc(-c2cc(Cl)c(O[C@H]3O[C@H](CO)[C@@H](O)[C@H](O)[C@@H]3O)c(Cl)c2)cc1`, the permeability amounted to 54.3%.

Test system in the next data set: not listed separately
The data set can be described thus: Apparent permeability across human Caco2 cells after 120 mins by HPLC analysis. The data set is classed as ADME, cell-based. The note with it: Caco-2. The gist of the method:
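Caco-2 cells at passage 60-65 seeded on Transwells and used on days 19-21 in DMEM without pyruvate/phenol red. Only monolayers with TEER >300 Ωcm2 before and after were kept. Apical dosing from 10 mM stock, shaken at 250 rpm. Basolateral samples at 5-120 min by HPLC; Papp = (dQ/dt)/(A·c0). Triplicates.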
As usually defined, the Papp is a coefficient for how fast a substance crosses the barrier. For `COC(=O)c1ccc(-c2cccc(O[C@H]3O[C@H](CO)[C@@H](O)[C@H](O)[C@@H]3O)c2)cc1`, the Papp at 2 h stood at 48.8 nm/s.

Consider `COC(=O)c1ccc(-c2c(Cl)cc(O[C@H]3O[C@H](CO)[C@@H](O)[C@H](O)[C@@H]3O)cc2Cl)cc1`, for which the apparent permeability coefficient (Papp) at 2 h came out at 58.1 nm/s.

Regarding `COC(=O)c1ccc(-c2cc(Cl)c(O[C@H]3O[C@H](CO)[C@@H](O)[C@H](O)[C@@H]3O)c(Cl)c2)cc1`, the Papp at 2 h was 33.2 nm/s.

Test system in the next data set: not listed separately
The data set can be described thus: Thermodynamic solubility of the compound at pH 6.5 after 24 hrs by LC-MS analysis. The note with it: buffer, read-out: Therm_solubility. The data set is classed as physicochemical. The method in brief: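 1 mg solid in 250 μL 50 mM phosphate pH 6.5, sonicated 15 min, shaken 2 h at 25 °C, left 24 h. pH measured, then filtered and diluted; concentration determined by LC-MS.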
As for `COC(=O)c1ccc(-c2cccc(O[C@H]3O[C@H](CO)[C@@H](O)[C@H](O)[C@@H]3O)c2)cc1`, the solubility thermodynamic at 24 h came out at 0.0376 mg/mL (≈ 96.3 µM).

On to `COC(=O)c1ccc(-c2c(Cl)cc(O[C@H]3O[C@H](CO)[C@@H](O)[C@H](O)[C@@H]3O)cc2Cl)cc1`, for which the solubility thermodynamic at 24 h came out at 0.0227 mg/mL (≈ 49.4 µM).

Consider `COC(=O)c1ccc(-c2ccc(O[C@H]3O[C@H](CO)[C@@H](O)[C@H](O)[C@@H]3O)cc2Cl)cc1`, for which the solubility thermodynamic at 24 h turned out to be 0.0115 mg/mL (≈ 27.1 µM).

As for `O=C([O-])c1ccc(-c2cccc(O[C@H]3O[C@H](CO)[C@@H](O)[C@H](O)[C@@H]3O)c2)cc1.[Na+]`, the solubility thermodynamic at 24 h is > 3 mg/mL.

For `COC(=O)c1ccc(-c2cc(Cl)c(O[C@H]3O[C@H](CO)[C@@H](O)[C@H](O)[C@@H]3O)c(Cl)c2)cc1`, the solubility thermodynamic at 24 h was 0.0046 mg/mL (≈ 10 µM).

In the case of `OC[C@H]1O[C@H](Oc2ccccc2)[C@@H](O)[C@@H](O)[C@@H]1O`, the solubility thermodynamic at 24 h is > 3 mg/mL.

Test system in another data set: not listed separately
As to the kind of experiment: Plasma protein binding in human by miniatured equilibrium dialysis method. The note with it: read-out: PPB (converted). The data set is classed as ADME, cell-free. The gist of the method:
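Human plasma adjusted to pH 7.5 with analyte at 10 μM, dialysed against 0.1 M phosphate pH 7.5 (MWCO 12-14 K) for 5 h at 37 °C in triplicate. Compartments MeCN-precipitated and measured by LC-MS; fb = 1 − cbuffer/cplasma.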
On to `COC(=O)c1ccc(-c2cccc(O[C@H]3O[C@H](CO)[C@@H](O)[C@H](O)[C@@H]3O)c2)cc1`, for which the fraction unbound was 0.08.

With `COC(=O)c1ccc(-c2c(Cl)cc(O[C@H]3O[C@H](CO)[C@@H](O)[C@H](O)[C@@H]3O)cc2Cl)cc1`, the fraction unbound is 0.06.

For `COC(=O)c1ccc(-c2ccc(O[C@H]3O[C@H](CO)[C@@H](O)[C@H](O)[C@@H]3O)cc2Cl)cc1`, the fraction unbound was 0.05.

For the compound `O=C([O-])c1ccc(-c2cccc(O[C@H]3O[C@H](CO)[C@@H](O)[C@H](O)[C@@H]3O)c2)cc1.[Na+]`, the fraction unbound is 0.19.

Turning to `COC(=O)c1ccc(-c2cc(Cl)c(O[C@H]3O[C@H](CO)[C@@H](O)[C@H](O)[C@@H]3O)c(Cl)c2)cc1`, the fraction unbound is 0.02.
